Active and inactive are the calls of the source. The calls are words filed in the database; no cut-off is given here.
What was measured:
Bos taurus [1] = species on record: Bos taurus; test: Antioxidant activity in bovine heart submitochondrial particles assessed as inhibition of antimycin A-induced ROS production at 10 uM by fluorescence assay; type: functional
How it was run: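 Submitochondrial particles given NADH; ROS production triggered by antimycin A addition. Quinone (oxidized) form tested at 10 μM.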

Bos taurus [2] = species on record: Bos taurus; test: Antioxidant activity in bovine heart submitochondrial particles assessed as inhibition of antimycin A-induced ROS production at 10 uM pretreated for 30 mins with human NQO1 by fluorescence assay; type: functional
How it was run: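 Submitochondrial particles given NADH; ROS production triggered by antimycin A. Compound first reduced by 30 min preincubation with purified human NQO1 using NADH as substrate, reaction then stopped with 10 μM dicumarol; tested at 10 μM.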

T67 [3] = test: Antioxidant activity in human T67 cells assessed as inhibition of tert-butyl hydroperoxide-induced ROS production at 10 uM after 24 hrs by fluorescence assay; type: functional, cell-based
How it was run: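 T67 cells without sulforaphane pretreatment; ROS formation induced by t-BuOOH; oxidized form tested at 10 μM; significance set at p ≤ 0.05 versus t-BuOOH-treated cells.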

T67 [4] = test: Antioxidant activity in human T67 cells assessed as inhibition of tert-butyl hydroperoxide-induced ROS production at 10 uM after 24 hrs by fluorescence assay in presence of 2.5 uM sulforaphane treated for 24 hrs before compound addition; type: functional, cell-based
How it was run: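 T67 cells pretreated with 2.5 μM sulforaphane to raise NQO1 activity; ROS formation induced by t-BuOOH; oxidized form tested at 10 μM; significance set at p ≤ 0.05 versus t-BuOOH + sulforaphane-treated cells.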

[5] = Inhibition of amyloid beta (1 to 42) self-aggregation assessed as amyloid fibril formation at 10 uM by thioflavin-T based fluorometric assay
How it was run: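 Self-induced Aβ(1-42) aggregation at 50 μM, test compound at 10 μM; percent inhibition reported with SEM.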

Acetylcholinesterase = Acetylcholinesterase (Homo sapiens, UniProt P22303); test: Inhibition of human recombinant AChE by Ellman's method
Acetylcholinesterase, sequence (P22303 whole entry): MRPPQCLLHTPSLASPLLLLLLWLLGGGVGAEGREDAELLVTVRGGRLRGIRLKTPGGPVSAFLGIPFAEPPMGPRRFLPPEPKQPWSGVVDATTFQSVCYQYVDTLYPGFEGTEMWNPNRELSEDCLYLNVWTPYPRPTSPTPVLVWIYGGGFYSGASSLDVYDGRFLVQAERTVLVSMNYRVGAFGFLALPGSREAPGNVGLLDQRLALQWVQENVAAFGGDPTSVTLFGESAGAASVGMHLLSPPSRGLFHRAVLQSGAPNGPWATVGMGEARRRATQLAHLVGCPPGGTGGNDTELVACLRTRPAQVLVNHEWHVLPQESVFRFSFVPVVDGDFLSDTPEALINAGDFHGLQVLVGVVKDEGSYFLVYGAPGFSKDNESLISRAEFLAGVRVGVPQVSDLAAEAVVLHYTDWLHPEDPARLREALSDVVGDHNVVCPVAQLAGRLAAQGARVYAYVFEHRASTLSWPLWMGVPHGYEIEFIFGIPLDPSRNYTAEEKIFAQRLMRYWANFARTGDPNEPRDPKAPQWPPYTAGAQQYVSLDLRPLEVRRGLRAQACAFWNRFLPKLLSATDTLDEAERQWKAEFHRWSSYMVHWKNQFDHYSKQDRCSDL
How it was run: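 Human recombinant AChE. IC50 is the inhibitor concentration that decreases enzyme activity by 50%. Values are the mean of two independent measurements, each run in triplicate, with SEM.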

Cholinesterase = Cholinesterase (Homo sapiens, UniProt P06276); test: Inhibition of human recombinant BChE by Ellman's method
Cholinesterase, sequence (P06276 whole entry): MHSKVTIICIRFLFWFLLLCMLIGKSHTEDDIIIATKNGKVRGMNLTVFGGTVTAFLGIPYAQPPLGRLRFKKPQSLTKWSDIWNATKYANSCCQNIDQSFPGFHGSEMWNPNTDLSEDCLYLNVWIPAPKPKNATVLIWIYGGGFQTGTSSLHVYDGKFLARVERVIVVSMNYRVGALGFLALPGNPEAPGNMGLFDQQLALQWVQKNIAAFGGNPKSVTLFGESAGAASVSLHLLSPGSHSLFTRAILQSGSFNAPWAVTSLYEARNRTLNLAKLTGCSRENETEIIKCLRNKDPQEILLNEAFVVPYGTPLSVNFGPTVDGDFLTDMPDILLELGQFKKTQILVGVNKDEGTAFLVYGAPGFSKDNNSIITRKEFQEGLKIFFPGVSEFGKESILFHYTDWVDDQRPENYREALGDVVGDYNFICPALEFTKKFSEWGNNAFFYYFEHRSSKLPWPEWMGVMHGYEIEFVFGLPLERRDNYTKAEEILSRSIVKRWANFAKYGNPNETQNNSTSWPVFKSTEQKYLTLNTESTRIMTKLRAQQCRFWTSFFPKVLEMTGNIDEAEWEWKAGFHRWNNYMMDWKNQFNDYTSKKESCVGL

Row | SMILES | Activity (Bos taurus [1]) | Activity (Bos taurus [2]) | Activity (T67 [3]) | Activity (T67 [4]) | inhibition [5] [%] | IC50 (Acetylcholinesterase) [nM] | IC50 (Cholinesterase) [nM]
1 | CCN(CCCNC1=CC(=O)C(NCCCCCCNC(=O)CCCCC2CCSS2)=CC1=O)Cc1ccccc1OC (stereo unspecified) | Active | Active | Active | Active | 31.8 | 160 | 11100
2 | CCN(CCCCCCNC1=CC(=O)C(NCCCCCCNC(=O)CCCCC2CCSS2)=CC1=O)Cc1ccccc1OC (stereo unspecified) | Active | Active | Active | Active | 45.4 | 100 | 4990
3 | O=C(CCCCC1CCSS1)NCCCNc1c2c(nc3cc(Cl)ccc13)CCCC2 (stereo unspecified) |  |  |  | inactive | < 10 |  | 
4 | CCN(CCCCCCNC1=CC(=O)C(NCCCCCCN(CC)Cc2ccccc2OC)=CC1=O)Cc1ccccc1OC [MEMOQUIN] |  |  |  |  |  | 1.5 | 
5 | CCN(CCCCCCNC1=CC(=O)C(NCCCNC(=O)CCCCC2CCSS2)=CC1=O)Cc1ccccc1OC (stereo unspecified) | Active | Active | Active | Active | 34.4 | 150 | 21000
6 | CCN(CCCNC1=CC(=O)C(NCCCNC(=O)CCCCC2CCSS2)=CC1=O)Cc1ccccc1OC (stereo unspecified) | Active | Active | Active | Active | 19.2 | 190 | 212000
